Compounds with a hit are over-represented: about 2.4% of the library has one in this group of screens.
Cneo AK release – causes C. neoformans cell lysis; adenylate kinase release luminescence, 4 h; normalised: neutral wells 0, clomiphene wells 100; lysis activity, % at 15 µM; 360,000 compounds, 0.2% hits; AID 651654;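 active = mean lysis activity across replicates of at least 80%, whatever share of replicates individually reach that level; inactive = mean lysis activity below 80%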
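Material: C. neoformans cells; Schedule: 4 h static compound exposure, 37 °C, read 1 h post-reagent; Measured by: adenylate kinase release luminescence; Read-out: signal increase indicating cell lysis; Controls: Clomiphene as positive lysis control.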
dFosB activator – mouse delta FosB homodimer activation; P13346; purified delta FosB, TAMRA-CDK5 oligo fluorescence polarization; percent of positive-control signal above neutral wells; activation, % at 25 µM; 340,000 compounds, 0.99% hits; AID 493131;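 active = mean activation above about 17%, with every replicate also reaching it, limit read from the data, passing the limit was not always enough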
HIV Env fusion – blocks HIV Env-driven cell-cell fusion | HeLa-JRFL Env/CEM21 cell fusion, luciferase | inhibition, % at 12.3 µM | 360,000 compounds, 1.1% hits;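 active = mean replicate inhibition score of at least 50 and every replicate individually at or above 50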;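 note: 0% = plate neutral controls and 100% = maraviroc near 300 nM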
miR122 inh – blocks miR-122 activity in Huh7 sensor cells; Huh7 miR-122 Renilla luciferase sensor, 48 h; neutral wells = 0, positive control = 100; activation (reporter increase), % at 12.5 µM; 340,000 compounds, 0.3% hits; AID 602342;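 active = mean replicate activation score at least 90 and every replicate individually at or above 90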;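 note: higher luciferase means less miR-122 activity so hits act as miR-122 inhibitors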
Rtt109 Vps75 – blocks Candida albicans Rtt109/Vps75 acetyltransferase activity; purified Rtt109/Vps75, ThioGlo CoA-SH fluorescence, 4 h; Q5AAJ8; inhibition, % at 34.9 µM; 330,000 compounds, 0.16% hits;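 active = inhibition of at least 50% in every replicate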
Target sequence (Q5AAJ8 whole entry, looked up): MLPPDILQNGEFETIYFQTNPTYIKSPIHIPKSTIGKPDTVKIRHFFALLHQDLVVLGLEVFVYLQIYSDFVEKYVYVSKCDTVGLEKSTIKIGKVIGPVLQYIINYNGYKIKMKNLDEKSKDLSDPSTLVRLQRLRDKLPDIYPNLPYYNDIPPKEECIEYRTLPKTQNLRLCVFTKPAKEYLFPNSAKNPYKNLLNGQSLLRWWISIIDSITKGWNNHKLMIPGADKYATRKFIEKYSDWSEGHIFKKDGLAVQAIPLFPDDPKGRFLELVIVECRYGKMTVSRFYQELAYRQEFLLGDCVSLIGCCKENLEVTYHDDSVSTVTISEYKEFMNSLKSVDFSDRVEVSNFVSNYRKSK
INS-1E GSIS act – GLuc luminescence reporter in INS-1E cells, primary screen for activators of glucose-dependent secretion of insulin | activation, % at 16.6 µM | AID 743287 | 370,000 compounds, 0.61% hits | INS-1E GLuc reporter insulin secretion, 2-3 h;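 active = lowest replicate activation of at least 40%, so every replicate reaches that level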;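 note: 0% = median of neutral control wells and 100% = median of IBMX positive control wells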
The depositor's hits bear a star; i = inactive; ? = inconclusive; . = no result shown; ! = a repeat was not active; [ ] = dose if it differs, or a comment.

SMILES	Cneo AK release	dFosB activator	HIV Env fusion	miR122 inh	Rtt109 Vps75	INS-1E GSIS act
O=C(OCn1ncc(Br)c(Br)c1=O)c1ccc(F)cc1	-4	-10	.	-6	2	.
C=CCC[C@H](Cc1ccc(F)cc1)C(=O)OC[C@@H](C)NC(=O)[C@H](CC=C)CC(=O)NCCO	-1	-2	17	.	-2	.
Cc1cc(C)nc(N/N=C/c2cc3c(cc2[N+](=O)[O-])OCO3)n1	.	7	6	.	-2	-7
CC(C)CC(NS(=O)(=O)c1ccc2c(c1)oc(=O)n2C)C(=O)NC1CCCc2ccccc21 (configuration not stated)	0	?	58*	-1	-8	-1
Cc1ccc(-c2sc(-c3ccccc3)nc2CC(=O)Nc2ccccc2F)cc1	-1	-2	1	1	-6	.
CO[C@H]1CN(C)C(=O)c2cc(NC(=O)C3CCC3)ccc2OC[C@@H](C)N(Cc2nccs2)C[C@H]1C	52	.	.	10[16.7 µM]	.	-5
CCOc1ccc(N2C(=O)C(Cl)=C(N3CCOCC3)C2=O)cc1	1	-1	9	7	116*	0
COc1ccc2cc(-c3cc(C(=O)OCC(=O)NC4CCS(=O)(=O)C4)c4ccccc4n3)ccc2c1 (configuration not stated)	.	12	-55	.	-6	91*
CCNc1nc(N)nc(Oc2ccc(OCCOc3ccccc3)nn2)n1	2	-3	-21	151*	-5	.
C[C@@H]1CN([C@H](C)CO)C(=O)c2cccc(NC(=O)C3CCCCC3)c2O[C@H]1CN(C)Cc1ccccc1	-3	.	74*[16.7 µM]	15[16.7 µM]	.	-2
COC(=O)c1ccc2c(c1)C(C)(C)C(/C=C/c1ccccc1O)=[N+]2C	.	111*	i	23	1	-45
CCC(=O)N1[C@@H]2c3ccc(C4=CCCC4)c(=O)n3C[C@H]1[C@H](CO)[C@H]2C(=O)N[C@H](C)c1ccccc1	1	.	.	3[16.7 µM]	.	-5
CCOC(=O)c1c(CN2CCN(C)CC2)n(-c2ccccc2)c2cc(Br)c(O)cc12	.	-4	9	.	3	11
COC(=O)[C@]12C[C@H](CC(=O)N3CCCC3)C(=O)N(CCC3=CCCCC3)C1=C[C@H](C(C)(C)C)O[C@@H]2C	.	.	20	.	.	294*
OCCNc1nc(-c2ccccc2)c2cc(Cl)ccc2n1	0	-14	-18	-3	-295	48*
C[C@H]1CN([C@@H](C)CO)C(=O)c2cc(-c3cccc(C#N)c3)cnc2O[C@H]1CN(C)C(=O)c1cnccn1	-6	.	10[16.7 µM]	.	.	1
Cc1nn(C)cc1NC(=O)C[C@@H]1CC[C@@H]2[C@@H](COc3ccc(NC(=O)C4CCC4)cc3C(=O)N2C)O1	.	.	-4[16.7 µM]	8[16.7 µM]	.	14
COc1ccc(CCNC(=O)CSc2n[nH]c(N)n2)cc1OC	1	2	2	-4	-12	86*
COc1ccc(S(=O)(=O)N[C@H]2CC[C@@H](CCn3cc(-c4ccccc4F)nn3)O[C@H]2CO)cc1	-1	.	4[16.7 µM]	.	.	-4
CO[C@@H]1CN(C)C(=O)c2ccc(NC(=O)C3CC3)cc2OC[C@@H](C)N(CCC(F)(F)F)C[C@H]1C	.	.	.	.	.	-20
CO[C@H]1CN(C)C(=O)c2ccc(NC(=O)CC(F)(F)F)cc2OC[C@H](C)N(C(C)=O)C[C@H]1C	.	.	.	.	.	6
Oc1ccc(/C=N/Nc2ccnc3cc(Cl)ccc23)cc1O	.	109*	-15	.	?	16
CNC[C@@H]1Oc2c(NC(=O)NC(C)C)cccc2C(=O)N(C)C[C@@H]1C	.	.	.	.	.	-5
O=C(Nc1sc2c(c1C(=O)O)CCC2)c1cccs1	.	-8	.	202*	-4	.
CCC(=O)N[C@@H]1C=C[C@H](CC(=O)NCc2cc(F)cc(F)c2)O[C@H]1CO	-3	.	-15[16.7 µM]	.	.	3
SMILES	Cneo AK release	dFosB activator	HIV Env fusion	miR122 inh	Rtt109 Vps75	INS-1E GSIS act
O=C1Nc2c(Cl)cc(Cl)cc2C12Nc1ccccc1S2 (configuration not stated)	.	.	55*	.	.	-4
COc1cc(C(c2nnnn2C(C)(C)C)N2CCN(c3nc4ccccc4s3)CC2)ccc1O (configuration not stated)	-3	-4	.	-5	66*	.
O=C(Cn1c(COc2ccccc2)nc2ccccc21)Nc1cc(Cl)ccc1Cl	.	4	-21	.	-3	.
COc1ccc2nc(NC(=O)CN3C(=O)NC4(CCCC4)C3=O)sc2c1	.	-4	-8	.	1	-1
O=[N+]([O-])c1cccc(COc2ccccc2CN2CCOCC2)c1	3	4	56*	4	-1	-2
Cc1cc(C)c(NC(=O)Cn2cnc3c(oc4ccccc43)c2=O)c(C)c1	.	52*	-2	-2	9	-2
Cc1ccc(-c2nc(CSCC(=O)NCCN3CCN(Cc4ccccc4)CC3)c(C)o2)cc1	-1	-10	-12	170*	28	.
CC(=O)N1CCc2cc(Br)cc(S(=O)(=O)NCc3ccc(Cl)cc3)c21	4	-13	-1	110*	9	-2
O=S1(=O)N=CN(Cc2cccc(F)c2)c2ccccc21	0	-3	-25	157*	2	.
CCN(CC)S(=O)(=O)c1ccc(OC(C)C)c(NC(=O)c2c3c(nc4ccccc24)CCN(Cc2ccccc2)C3)c1	3	6	59*	5	10	7
C[C@@H]1CN([C@@H](C)CO)C(=O)CCCn2nncc2CO[C@H]1CN(C)Cc1cccc(C(F)(F)F)c1	120*!	.	1[16.7 µM]	-4	.	7
CCOc1ccc(NC(=O)CN2C(=O)CSc3ccc(S(=O)(=O)N4CCCC4)cc32)cc1	0	-4	-2	1	9	-32
COc1ccc(CC(=O)Nc2ccc(-c3noc(-c4ccccc4OC)n3)cc2)cc1	-1	?	-79	-12	0	.
CC(C)NC(=O)Nc1cccc2c1O[C@H](CN(C)C)[C@H](C)CN([C@H](C)CO)C2=O	100*	.	6[16.7 µM]	32[16.7 µM]	.	7
COC(=O)[C@H]1[C@H](CO)[C@H]2Cn3c(ccc(-c4ccncc4)c3=O)[C@H]2N1CC1CCCC1	.	.	.	.	.	18
Cc1ccc(S(=O)(=O)Nc2ccc3c(c2)CCC3)cc1	-2	-7	37	167*	3	-11

Source: PubChem
